Assay results taken from ChEMBL document CHEMBL1671684, “In vitro resistance profile of the hepatitis C virus NS3/4A protease inhibitor TMC435” (Antimicrob Agents Chemother, 2010).
Active and inactive are the calls of the source. The calls are words filed in the database; no cut-off is given here.

Assays:
[1] = Inhibition of Hepatitis C virus subtype 1a NS3/4A protease
[2] = Inhibition of Hepatitis C virus subtype 4a NS3/4A protease
[3] = Inhibition of Hepatitis C virus subtype 5a NS3/4A protease
[4] = Inhibition of Hepatitis C virus subtype 6a NS3/4A protease
Hepatitis C virus [5] = experiment: Antiviral activity against Hepatitis C virus subtype 2a JFH1 infected in HuH7.5 cells assessed as decline in viral RNA replication at 500 nM after 14 passages by TaqMan RT-PCR; type: functional, organism-based; settings: Hepacivirus hominis
Outline: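 Huh7.5 cells electroporated with JFH-1wt RNA (genotype 2a, no reporter) in Cytomix with 2 mM ATP and 5 mM glutathione, then 500,000 cells seeded. From day 3, cells passaged with inhibitor at 500 nM or vehicle. HCV RNA quantified at each passage by TaqMan real-time RT-PCR, normalised to host RPL13A RNA by comparative CT. Day-3 level set as 100%.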

Hepatitis C virus [6] = experiment: Antiviral activity against Hepatitis C virus infected in HuH7 cells assessed as cell viability at 25 times EC50 after 2 to 3 weeks by neutral red assay in presence of 1,000 ug/ml G418; type: functional, organism-based; settings: Hepacivirus hominis; Huh-7
Outline: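 Huh7-Luc genotype 1b (con1, clone ET) replicon cells, 20,000 per 10-cm dish in DMEM with 1,000 μg/ml G418. Cells got one inhibitor or a two-inhibitor combination, dosed as multiples of each inhibitor's EC50 from a genotype 1b luciferase replicon assay. Held at 37°C, 5% CO2, with medium plus compound refreshed twice weekly. After 2–3 weeks, surviving colonies were stained with neutral red and counted. Three independent experiments.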

Hepatitis C virus [7] = experiment: Antiviral activity against Hepatitis C virus subtype 1a infected in human assessed as suppression of viral RNA level at 200 mg administered SID for 5 days measured after 3 days last postdose; type: functional, organism-based; settings: Hepacivirus hominis

SMILES: COc1ccc2c(O[C@@H]3C[C@H]4C(=O)N[C@]5(C(=O)NS(=O)(=O)C6CC6)C[C@H]5/C=C\CCCCN(C)C(=O)[C@@H]4C3)cc(-c3nc(C(C)C)cs3)nc2c1C [SIMEPREVIR]
- Ki [1]: 0.4 nM
- IC50 [2]: < 13 nM
- IC50 [3]: < 13 nM
- IC50 [4]: < 13 nM
- inhibition (Hepatitis C virus [5]): Active
- inhibition (Hepatitis C virus [6]): inactive
- inhibition (Hepatitis C virus [7]): Active
